From publication PMC7004556 (Cancer Science, 2020)
Entries after “also recorded” stand apart in the source; their conditions may differ. Marks after values point to notes of the source that are not given here.

Assays:
Assay type in all cases: in vivo, human
[1] = test system: patients with advanced solid tumors; assay: Phase I dose escalation: safety and tolerability
Method in brief: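 Patients received a single 1 mg oral dose on cycle 0 day 1, then a washout on days 2-7. Oral once-daily dosing followed in 28-day cycles from day 8-10. Doses were escalated by mTPI design (target DLT rate 25% ± 5%). DLTs were assessed over cycles 0-1 against predefined haematological, non-haematological, calcification and hyperphosphataemia criteria. AEs were coded by MedDRA v20.1 and graded by CTCAE v4.03.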

advanced solid tumors = assay: Antitumor activity by RECIST v1.1 in phase I
Method in brief: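 Tumours assessed by CT and/or MRI per RECIST v1.1 at screening, every 8 weeks from cycle 1 day 1, and at discontinuation. Oral once-daily dosing ran in 28-day cycles. Best overall response was scored in patients with ≥1 RECIST target lesion. The efficacy set covered treated patients with a baseline and ≥1 post-baseline assessment.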

Phase I pharmacokinetics = details: for AUC(0‐t) / C avg / C max / C min / T max / AUC(0‐inf) / CL/F / T 1/2 / Vz/F: oral; for T max: median (range)
Method in brief: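 Plasma was sampled predose in all cycles and after dosing up to cycle 3. Plasma (100 µL) plus IS and 5 mmol/L ammonium hydrogen carbonate underwent solid-phase extraction, with methanol/formic acid elution. Drug in plasma and urine was quantified by LC-MS/MS: ODS column at 40°C, isocratic 40:60 water/acetonitrile-water with 15 mmol/L ammonium hydrogen carbonate, 0.25 mL/minute, positive-mode MRM. Parameters came from non-compartmental analysis.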

[2] = repeated dose QD, 30 mg (n = 2), mean
[3] = repeated dose QD, 60 mg (n = 2), mean
[4] = repeated dose QD, 100 mg (n = 3), mean ± SD
[5] = repeated dose QD, 140 mg (n = 3), mean ± SD
[6] = repeated dose QD, 180 mg (n = 3), mean ± SD
[7] = single dose, 30 mg (n = 2), mean
[8] = single dose, 60 mg (n = 3), mean ± SD
[9] = single dose, 100 mg (n = 3), mean ± SD
[10] = single dose, 140 mg (n = 3), mean ± SD
[11] = single dose, 180 mg (n = 3), mean ± SD

## CNC(=O)n1ccc2cc(Oc3ccnc(NC(=O)c4ccc(C5CCN(CCO)CC5)cc4)c3)c(OCCOC)cc21 [E7090]
[1]; 1 mg QD to 140 mg QD, cycle 0‐cycle 1
  Dose‐limiting toxicity (DLT): No DLT was observed; also recorded: no DLT were reported
[1]; 60 mg (n = 3), any grade
  ALT increased, treatment‐related TEAE: 1 (33.3) n (%)
  Anemia, treatment‐related TEAE: 1 (33.3) n (%)
  Blood creatinine increased, treatment‐related TEAE: 2 (66.7) n (%)
  Diarrhea, treatment‐related TEAE: 2 (66.7) n (%)
  Lipase increased, treatment‐related TEAE: 1 (33.3) n (%)
  Nausea, treatment‐related TEAE: 1 (33.3) n (%)
  PPE syndrome, treatment‐related TEAE: 1 (33.3) n (%)
  Vomiting, treatment‐related TEAE: 1 (33.3) n (%)
[1]; 100 mg (n = 3), any grade
  Anemia, treatment‐related TEAE: 1 (33.3) n (%)
  Blood ALP increased, treatment‐related TEAE: 1 (33.3) n (%)
  Blood creatinine increased, treatment‐related TEAE: 1 (33.3) n (%)
  Hyperphosphatemia, treatment‐related TEAE: 3 (100.0) n (%)
  Lipase increased, treatment‐related TEAE: 1 (33.3) n (%)
  Nausea, treatment‐related TEAE: 1 (33.3) n (%)
  Retinal detachment, treatment‐related TEAE: 2 (66.7) n (%)
[1]; 140 mg (n = 3), any grade
  ALT increased, treatment‐related TEAE: 3 (100.0) n (%)
  AST increased, treatment‐related TEAE: 2 (66.7) n (%)
  Anemia, treatment‐related TEAE: 1 (33.3) n (%)
  Blood ALP increased, treatment‐related TEAE: 2 (66.7) n (%)
  Blood creatinine increased, treatment‐related TEAE: 3 (100.0) n (%)
  Diarrhea, treatment‐related TEAE: 1 (33.3) n (%)
  Dysgeusia, treatment‐related TEAE: 2 (66.7) n (%)
  Hyperphosphatemia, treatment‐related TEAE: 3 (100.0) n (%)
  Lipase increased, treatment‐related TEAE: 1 (33.3) n (%)
  Nausea, treatment‐related TEAE: 1 (33.3) n (%)
  PPE syndrome, treatment‐related TEAE: 1 (33.3) n (%)
  Retinal detachment, treatment‐related TEAE: 1 (33.3) n (%)
  Vomiting, treatment‐related TEAE: 1 (33.3) n (%)
[1]; 180 mg (n = 3), any grade
  ALT increased, treatment‐related TEAE: 2 (66.7) n (%)
  AST increased, treatment‐related TEAE: 2 (66.7) n (%)
  Blood creatinine increased, treatment‐related TEAE: 1 (33.3) n (%)
  Diarrhea, treatment‐related TEAE: 3 (100.0) n (%)
  Dysgeusia, treatment‐related TEAE: 1 (33.3) n (%)
  Hyperphosphatemia, treatment‐related TEAE: 3 (100.0) n (%)
  Lipase increased, treatment‐related TEAE: 1 (33.3) n (%)
  Nausea, treatment‐related TEAE: 1 (33.3) n (%)
  PPE syndrome, treatment‐related TEAE: 2 (66.7) n (%)
  Vomiting, treatment‐related TEAE: 1 (33.3) n (%)
[1]; 180 mg (n = 3), ≥Grade 3
  ALT increased, treatment‐related TEAE: 2 (66.7) n (%)
  AST increased, treatment‐related TEAE: 1 (33.3) n (%)
  Vomiting, treatment‐related TEAE: 1 (33.3) n (%)
[1]; 1‐30 mg (n = 12), any grade
  Blood creatinine increased, treatment‐related TEAE: 2 (16.7) n (%)
  Lipase increased, treatment‐related TEAE: 1 (8.3) n (%)
  Nausea, treatment‐related TEAE: 1 (8.3) n (%)
[1]; QD
  Recommended dose for Part 2 (expansion part): 140 mg
[1]; Total (N = 24), any grade
  ALT increased, treatment‐related TEAE: 6 (25.0) n (%)
  AST increased, treatment‐related TEAE: 4 (16.7) n (%)
  Anemia, treatment‐related TEAE: 3 (12.5) n (%)
  Blood ALP increased, treatment‐related TEAE: 3 (12.5) n (%)
  Blood creatinine increased, treatment‐related TEAE: 9 (37.5) n (%)
  Diarrhea, treatment‐related TEAE: 6 (25.0) n (%)
  Dysgeusia, treatment‐related TEAE: 3 (12.5) n (%)
  Hyperphosphatemia, treatment‐related TEAE: 9 (37.5) n (%)
  Lipase increased, treatment‐related TEAE: 5 (20.8) n (%)
  Nausea, treatment‐related TEAE: 5 (20.8) n (%)
  PPE syndrome, treatment‐related TEAE: 4 (16.7) n (%)
  Retinal detachment, treatment‐related TEAE: 3 (12.5) n (%)
  Vomiting, treatment‐related TEAE: 3 (12.5) n (%)
[1]; Total (N = 24), ≥Grade 3
  ALT increased, treatment‐related TEAE: 2 (8.3) n (%)
  AST increased, treatment‐related TEAE: 1 (4.2) n (%)
  Vomiting, treatment‐related TEAE: 1 (4.2) n (%)
[1]; daily oral dose of 1‐180 mg
  Maximum tolerated dose (MTD): not reached
[1]; in vivo
  Drug‐related deaths: No drug‐related deaths were reported
  Number of AE of hyperphosphatemia: nine
  Number of AE of retinal detachment: three
  SAE considered related to the study drug: None
  TEAE leading to discontinuation of the study drug: no TEAE led to discontinuation
  TEAE leading to dose reduction: PPE syndrome: 2 n
  TEAE leading to dose reduction: increased ALT: 2 n
  TEAE leading to dose reduction: increased AST: 1 n
  TEAE‐related dose interruption: anorexia: 2 n
  TEAE‐related dose interruption: decreased neutrophil count: 1 n
  TEAE‐related dose interruption: nasopharyngitis: 1 n
  TEAE‐related dose interruption: nausea: 3 n
  TEAE‐related dose interruption: vomiting: 2 n
[1]; of 24 patients treated
  Number of patients with SAE: three
Advanced solid tumors; 30‐mg cohort
  Antitumor activity in cholangiocarcinoma with FGFR2 fusion: did not show potent antitumor activity
Advanced solid tumors; 180‐mg cohort, gastric cancer with FGFR2 amplification, cycle 3 day 1, from 38 to 11 mm
  Reduction in diameter of the target lesion: 71%
Phase I pharmacokinetics; 1‐16‐mg cohorts
  Plasma concentrations at 72 hours after dosing: below the limit of quantification
Phase I pharmacokinetics; [2]
  AUC(0‐t): 162 ng·h/mL
  C avg: 7 ng/mL
  C max: 13 ng/mL
  C min: 5 ng/mL
Phase I pharmacokinetics; repeated dose QD, 30 mg (n = 2)
  T max: 4 (3‐5) h
Phase I pharmacokinetics; [3]
  AUC(0‐t): 507 ^a h × ng/mL
  C avg: 21 ^a ng/mL
  C max: 51 ^a ng/mL
  C min: 11 ^a ng/mL
Phase I pharmacokinetics; repeated dose QD, 60 mg (n = 2)
  T max: 3 (2‐3) ^a h
Phase I pharmacokinetics; [4]
  AUC(0‐t): 1340 ± 437 ng·h/mL
  C avg: 56 ± 18 ng/mL
  C max: 116 ± 4 ng/mL
  C min: 22 ± 9 ng/mL
Phase I pharmacokinetics; repeated dose QD, 100 mg (n = 3)
  T max: 3 (2‐5) h
Phase I pharmacokinetics; [5]
  AUC(0‐t): 4700 ± 3380 ng·h/mL
  C avg: 196 ± 141 ng/mL
  C max: 372 ± 173 ng/mL
  C min: 117 ± 116 ng/mL
Phase I pharmacokinetics; repeated dose QD, 140 mg (n = 3)
  T max: 5 (3‐5) h
Phase I pharmacokinetics; [6]
  AUC(0‐t): 3860 ± 764 ng·h/mL
  C avg: 161 ± 32 ng/mL
  C max: 337 ± 60 ng/mL
  C min: 65 ± 19 ng/mL
Phase I pharmacokinetics; repeated dose QD, 180 mg (n = 3)
  T max: 5 (3‐5) h
Phase I pharmacokinetics; [7]
  AUC(0‐inf): 239 ng·h/mL
  AUC(0‐t): 222 ng·h/mL
  C max: 28 ng/mL
  CL/F: 127 L/h
  T 1/2: 23 h
  Vz/F: 4180 L
Phase I pharmacokinetics; single dose, 30 mg (n = 2)
  T max: 3 (1‐5) h
Phase I pharmacokinetics; [8]
  AUC(0‐inf): 554 ± 247 ng·h/mL
  AUC(0‐t): 533 ± 257 ng·h/mL
  C max: 39 ± 5 ng/mL
  CL/F: 121 ± 43 L/h
  T 1/2: 23 ± 8 h
  Vz/F: 3790 ± 1240 L
Phase I pharmacokinetics; single dose, 60 mg (n = 3)
  T max: 3 (3‐5) h
Phase I pharmacokinetics; [9]
  AUC(0‐inf): 1120 ± 479 ng·h/mL
  AUC(0‐t): 1080 ± 474 ng·h/mL
  C max: 86 ± 31 ng/mL
  CL/F: 103 ± 48 L/h
  T 1/2: 15 ± 2 h
  Vz/F: 2310 ± 1360 L
Phase I pharmacokinetics; single dose, 100 mg (n = 3)
  T max: 5 (3‐5) h
Phase I pharmacokinetics; [10]
  AUC(0‐inf): 4050 ± 3340 ng·h/mL
  AUC(0‐t): 3960 ± 3230 ng·h/mL
  C max: 227 ± 118 ng/mL
  CL/F: 59 ± 50 L/h
  T 1/2: 27 ± 12 h
  Vz/F: 1670 ± 617 L
Phase I pharmacokinetics; single dose, 140 mg (n = 3)
  T max: 5 (3‐5) h
Phase I pharmacokinetics; [11]
  AUC(0‐inf): 2610 ± 921 ng·h/mL
  AUC(0‐t): 2570 ± 933 ng·h/mL
  C max: 154 ± 38 ng/mL
  CL/F: 74 ± 22 L/h
  T 1/2: 24 ± 10 h
  Vz/F: 2550 ± 1550 L
Phase I pharmacokinetics; single dose, 180 mg (n = 3)
  T max: 2 (2‐5) h
Phase I pharmacokinetics; up to 180 mg
  C max and AUC(0‐ t ) versus dose: Dose‐dependent increases
